Assay results as given in the RNAGym collection of RNA variant scans (doi:10.1126/science.aae0568).
Variants at the floor of the assay were thinned out.

B1: tRNA (parent)
chain: GUUCCGUUGGCGUAAUGGUAACGCGUCUCCCUCCUAAGGAGAAGACUGCGGGUUCGAGUCCCGUACGGAACG

Variants of: B1
Test: yeast fitness relative to wild type (ratio to wild type); higher = fitter; tRNA-Arg(CCU), competitive growth, 37 C, YPD
Summary of the method: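 Changes in genotype frequencies gave Darwinian fitness relative to wild type. Frequencies were read by 100-nucleotide paired-end sequencing of gene amplicons before and after pooled Saccharomyces cerevisiae strains, carrying tRNA-Arg(CCU) gene variants at the native locus, were competed in YPD at 37°C for 24 hours in six replicates. A genotype was kept only with ≥ 100 starting reads, and estimates < 0.5 were set to 0.5.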

Row | Variant | yeast fitness
1 | GUUCCGUUGGCGUAAUGGUAACGCGUCUCCCUCCUAAGGAGAAGACUGCGGGUUCGAGUCCCGAACGGGACG | 0.719
2 | GUUCCGUUGGCGUAAUGGUAACGCGUCUCCCUCCUAAGGAGAAGACUGCGGGUUCGAGUCCCGAACGGAGCG | 0.711
3 | GUUCCGUUGGCGUAAUGGUAACGCGUCUCCCUCCUAAGGAGAAGACUGCGGGUUCGAGUCCCGAACGGAUCG | 0.884
4 | GUUCCGUUGGCGUAAUGGUAACGCGUCUCCCUCCUAAGGAGAAGACUGCGGGUUCGAGUCCCUUAAGGUACG | ≤ 0.5
5 | GUUCCGUUGGCGUAAUGGUAACGCGUCUCCCUCCUAAGGAGAAGACUGCGGGUUCGAGUCCCGAUCGGAACG | 0.718
6 | GUUCCGUUGGCGUAAUGGUAACGCGUCUCCCUCCUAAGGAGAAGACUGCGGGUUCGAGUCCCGUGCGCAACG | 0.859
7 | GUUCCGUUGGCGUAAUGGUAACGCGUCUCCCUCCUAAGGAGAAGACUGCGGGUUCGAGUCCCCUACGUAACG | 0.568
8 | GUUCCGUUGGCGUAAUGGUAACGCGUCUCCCUCCUAAGGAGAAGACUGCGGGUUCGAGUCCCCUACGCAACG | 0.761
9 | GUUCCGUUGGCGUAAUGGUAACGCGUCUCCCUCCUAAGGAGAAGACUGCGGGUUCGAGUCCCCUGCGGAACG | 0.594
10 | GUUCCGUUGGCGUAAUGGUAACGCGUCUCCCUCCUAAGGAGAAGACUGCGGGUUCGAGUCCCCUCCGGAACG | 0.638
11 | GUUCCGUUGGCGUAAUGGUAACGCGUCUCCCUCCUAAGGAGAAGACUGCGGGUUCGAGUCCCGAGCUGAACG | 0.709
12 | GUUCCGUUGGCGUAAUGGUAACGCGUCUCCCUCCUAAGGAGAAGACUGCGGGUUCGAGUCCCGUAAGGAUCG | 0.603
13 | GUUCCGUUGGCGUAAUGGUAACGCGUCUCCCUCCUAAGGAGAAGACUGCGGGUUCGAGUCCCGUGCAGAACG | 1.03
14 | GUUCCGUUGGCGUAAUGGUAACGCGUCUCCCUCCUAAGGAGAAGACUGCGGGUUCGAGUCCCGUGCGGACCG | 0.889
15 | GUUCCGUUGGCGUAAUGGUAACGCGUCUCCCUCCUAAGGAGAAGACUGCGGGUUCGAGUCCCGUUCGUAACG | 0.99
16 | GUUCCGUUGGCGUAAUGGUAACGCGUCUCCCUCCUAAGGAGAAGACUGCGGGUUCGAGUCCCGUUCGCAACG | 0.625
17 | GUUCCGUUGGCGUAAUGGUAACGCGUCUCCCUCCUAAGGAGAAGACUGCGGGUUCGAGUCCCCUACGGACCG | 0.744
18 | GUUCCGUUGGCGUAAUGGUAACGCGUCUCCCUCCUAAGGAGAAGACUGCGGGUUCGAGUCCCGUCCAGAACG | 0.692
19 | GUUCCGUUGGCGUAAUGGUAACGCGUCUCCCUCCUAAGGAGAAGACUGCGGGUUCGAGUCCCGUACCGUACG | 0.896
20 | GUUCCGUUGGCGUAAUGGUAACGCGUCUCCCUCCUAAGGAGAAGACUGCGGGUUCGAGUCCCGUUCGGCACG | 0.845
21 | GUUCCGUUGGCGUAAUGGUAACGCGUCUCCCUCCUAAGGAGAAGACUGCGGGUUCGAGUCCCGUUCGGUACG | 0.967
22 | GUUCCGUUGGCGUAAUGGUAACGCGUCUCCCUCCUAAGGAGAAGACUGCGGGUUCGAGUCCCGGAUGGAACG | 0.669
23 | GUUCCGUUGGCGUAAUGGUAACGCGUCUCCCUCCUAAGGAGAAGACUGCGGGUUCGAGUCCCGUUCAGAACG | 0.839
24 | GUUCCGUUGGCGUAAUGGUAACGCGUCUCCCUCCUAAGGAGAAGACUGCGGGUUCGAGUCCCAUACGAAACG | 0.843
25 | GUUCCGUUGGCGUAAUGGUAACGCGUCUCCCUCCUAAGGAGAAGACUGCGGGUUCGAGUCCCAUACGCAACG | 0.883

Row | Variant | yeast fitness
26 | GUUCCGUUGGCGUAAUGGUAACGCGUCUCCCUCCUAAGGAGAAGACUGCGGGUUCGAGUCCCGUAUGGAGCG | 0.973
27 | GUUCCGUUGGCGUAAUGGUAACGCGUCUCCCUCCUAAGGAGAAGACUGCGGGUUCGAGUCCCAGACGGAACG | 0.8
28 | GUUCCGUUGGCGUAAUGGUAACGCGUCUCCCUCCUAAGGAGAAGACUGCGGGUUCGAGUCCCGACCGAAACG | 0.526
29 | GUUCCGUUGGCGUAAUGGUAACGCGUCUCCCUCCUAAGGAGAAGACUGCGGGUUCGAGUCCCGCACGUAACG | 1.01
30 | GUUCCGUUGGCGUAAUGGUAACGCGUCUCCCUCCUAAGGAGAAGACUGCGGGUUCGAGUCCCAUACUGAACG | 0.686
31 | GUUCCGUUGGCGUAAUGGUAACGCGUCUCCCUCCUAAGGAGAAGACUGCGGGUUCGAGUCCCGUAGGGCACG | 0.782
32 | GUUCCGUUGGCGUAAUGGUAACGCGUCUCCCUCCUAAGGAGAAGACUGCGGGUUCGAGUCCCGUAGGGUACG | 0.746
33 | GUUCCGUUGGCGUAAUGGUAACGCGUCUCCCUCCUAAGGAGAAGACUGCGGGUUCGAGUCCCGGACGAAACG | 0.678
34 | GUUCCGUUGGCGUAAUGGUAACGCGUCUCCCUCCUAAGGAGAAGACUGCGGGUUCGAGUCCCGUAAAGAACG | 0.557
35 | GUUCCGUUGGCGUAAUGGUAACGCGUCUCCCUCCUAAGGAGAAGACUGCGGGUUCGAGUCCCGAACAGAACG | 0.84
36 | GUUCCGUUGGCGUAAUGGUAACGCGUCUCCCUCCUAAGGAGAAGACUGCGGGUUCGAGUCCCGCACCGAACG | 0.938
37 | GUUCCGUUGGCGUAAUGGUAACGCGUCUCCCUCCUAAGGAGAAGACUGCGGGUUCGAGUCCCGCACAGAACG | 0.802
38 | GUUCCGUUGGCGUAAUGGUAACGCGUCUCCCUCCUAAGGAGAAGACUGCGGGUUCGAGUCCCGCACGGCUCG | 0.757
39 | GUUCCGUUGGCGUAAUGGUAACGCGUCUCCCUCCUAAGGAGAAGACUGCGGGUUCGAGUCCCGGACGGGACG | 0.789
40 | GUUCCGUUGGCGUAAUGGUAACGCGUCUCCCUCCUAAGGAGAAGACUGCGGGUUCGAGUCCCGGACGGCACG | 0.616
41 | GUUCCGUUGGCGUAAUGGUAACGCGUCUCCCUCCUAAGGAGAAGACUGCGGGUUCGAGUCCCGUAAGCAACG | 0.678
42 | GUUCCGUUGGCGUAAUGGUAACGCGUCUCCCUCCUAAGGAGAAGACUGCGGGUUCGAGUCCCGUUCGGACCG | 0.823
43 | GUUCCGUUGGCGUAAUGGUAACGCGUCUCCCUCCUAAGGAGAAGACUGCGGGUUCGAGUCCCGUCCGGAUCG | 1.06
44 | GUUCCGUUGGCGUAAUGGUAACGCGUCUCCCUCCUAAGGAGAAGACUGCGGGUUCGAGUCCCGUCCGGAGCG | 1.06
45 | GUUCCGUUGGCGUAAUGGUAACGCGUCUCCCUCCUAAGGAGAAGACUGCGGGUUCGAGUCCUGUACGCAACG | 0.812
46 | GUUCCGUUGGCGUAAUGGUAACGCGUCUCCCUCCUAAGGAGAAGACUGCGGGUUCGAGUCCCGUACAGACCG | 0.901
47 | GUUCCGUUGGCGUAAUGGUAACGCGUCUCCCUCCUAAGGAGAAGACUGCGGGUUCGAGUCCCAUGCGGUACG | 0.609
48 | GUUCCGUUGGCGUAAUGGUAACGCGUCUCCCUCCUAAGGAGAAGACUGCGGGUUCGAGUCCUGUACAGAACG | 0.849
49 | GUUCCGUUGGCGUAAUGGUAACGCGUCUCCCUCCUAAGGAGAAGACUGCGGGUUCGAGUCCCGUAGGGAUCG | 0.724
50 | GUUCCGUUGGCGUAAUGGUAACGCGUCUCCCUCCUAAGGAGAAGACUGCGGGUUCGAGUCCCGUAGGCAACG | 0.634

Row | Variant | yeast fitness
51 | GUUCCGUUGGCGUAAUGGUAACGCGUCUCCCUCCUAAGGAGAAGACUGCGGGUUCGAGUCCCGCAAGGAACG | 0.832
52 | GUUCCGUUGGCGUAAUGGUAACGCGUCUCCCUCCUAAGGAGAAGACUGCGGGUUCGAGUCCCGGACGGACCG | 0.755
53 | GUUCCGUUGGCGUAAUGGUAACGCGUCUCCCUCCUAAGGAGAAGACUGCGGGUUCGAGUCCCGUGGGGAACG | 0.897
54 | GUUCCGUUGGCGUAAUGGUAACGCGUCUCCCUCCUAAGGAGAAGACUGCGGGUUCGAGUCCCAUACGGAGCG | 0.804
55 | GUUCCGUUGGCGUAAUGGUAACGCGUCUCCCUCCUAAGGAGAAGACUGCGGGUUCGAGUCCCGUCCGGGACG | 0.939
56 | GUUCCGUUGGCGUAAUGGUAACGCGUCUCCCUCCUAAGGAGAAGACUGCGGGUUCGAGUCCCGUCCGGUACG | 0.921
57 | GUUCCGUUGGCGUAAUGGUAACGCGUCUCCCUCCUAAGGAGAAGACUGCGGGUUCGAGUCCCGUCCGGCACG | 0.727
58 | GUUCCGUUGGCGUAAUGGUAACGCGUCUCCCUCCUAAGGAGAAGACUGCGGGUUCGAGUCCCCUACCGAACG | 0.605
59 | GUUCCGUUGGCGUAAUGGUAACGCGUCUCCCUCCUAAGGAGAAGACUGCGGGUUCGAGUCCCCUACUGAACG | 0.677
60 | GUUCCGUUGGCGUAAUGGUAACGCGUCUCCCUCCUAAGGAGAAGACUGCGGGUUCGAGUCCCGGUCGGAACG | 0.648
61 | GUUCCGUUGGCGUAAUGGUAACGCGUCUCCCUCCUAAGGAGAAGACUGCGGGUUCGAGUCCCAUAUGGAACG | 0.826
62 | GUUCCGUUGGCGUAAUGGUAACGCGUCUCCCUCCUAAGGAGAAGACUGCGGGUUCGAGUCCCGUAUGGCACG | 0.743
63 | GUUCCGUUGGCGUAAUGGUAACGCGUCUCCCUCCUAAGGAGAAGACUGCGGGUUCGAGUCCCGUAUGGUACG | 0.831
64 | GUUCCGUUGGCGUAAUGGUAACGCGUCUCCCUCCUAAGGAGAAGACUGCGGGUUCGAGUCCCAUGCGGAACG | 0.889
65 | GUUCCGUUGGCGUAAUGGUAACGCGUCUCCCUCCUAAGGAGAAGACUGCGGGUUCGAGUCCCGCGCGGAACG | 0.86
66 | GUUCCGUUGGCGUAAUGGUAACGCGUCUCCCUCCUAAGGAGAAGACUGCGGGUUCGAGUCCCGCUCGGAACG | 0.928
67 | GUUCCGUUGGCGUAAUGGUAACGCGUCUCCCUCCUAAGGAGAAGACUGCGGGUUCGAGUCCCGUAUGAAACG | 0.871
68 | GUUCCGUUGGCGUAAUGGUAACGCGUCUCCCUCCUAAGGAGAAGACUGCGGGUUCGAGUCCCGUGGGGAGCG | ≤ 0.5
69 | GUUCCGUUGGCGUAAUGGUAACGCGUCUCCCUCCUAAGGAGAAGACUGCGGGUUCGAGUCCCGUACAGGACG | 0.974
70 | GUUCCGUUGGCGUAAUGGUAACGCGUCUCCCUCCUAAGGAGAAGACUGCGGGUUCGAGUCCCGUACAAAACG | 0.85
71 | GUUCCGUUGGCGUAAUGGUAACGCGUCUCCCUCCUAAGGAGAAGACUGCGGGUUCGAGUCCCGUCCGGGUCG | 0.519
72 | GUUCCGUUGGCGUAAUGGUAACGCGUCUCCCUCCUAAGGAGAAGACUGCGGGUUCGAGUCCCCUAGGGAACG | 0.709
73 | GUUCCGUUGGCGUAAUGGUAACGCGUCUCCCUCCUAAGGAGAAGACUGCGGGUUCGAGUCCCCUAUGGAACG | 0.666
74 | GUUCCGUUGGCGUAAUGGUAACGCGUCUCCCUCCUAAGGAGAAGACUGCGGGUUCGAGUCCCGUAAGGUACG | 0.693
75 | GUUCCGUUGGCGUAAUGGUAACGCGUCUCCCUCCUAAGGAGAAGACUGCGGGUUCGAGUCCCGUAUCGAACG | 0.934
